Laboratory results as given in ChEMBL document CHEMBL4680098, “Next-Generation Reduction Sensitive Lipid Conjugates of Tenofovir: Antiviral Activity and Mechanism of Release” (J Med Chem, 2016).
Where a name gives a salt, the structure may show the parent alone.

What was measured:
[1] = Stability in aqueous carbonate/bicarbonate buffer at pH 10.16 assessed as compound decomposition measured within 8 mins by LC-MS analysis; type: physicochemical; conditions: read-out: Drug degradation
How it was run: (§1)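 Freshly prepared buffer (3.0 ml) was equilibrated at 37.4 ± 0.2 °C with DTT at ~0.1 M and stirred 10 min. Compound stock in water/MeOH was then added. Aliquots were taken from 0 min to 24 h, with shorter intervals where needed, diluted to 1025 µL with H₂O/MeOH/HCOOH (75:25:0.1) and analysed by LC-MS.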

[2] = Cytotoxicity in uninfected human PBMC assessed as reduction in cell viability by XTT assay; type: tissue-based
How it was run: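 Fresh HIV/HBV-negative human PBMCs isolated by Ficoll-Hypaque and stimulated 48-72 h with 2 µg/mL PHA-P, then kept in RPMI 1640 with 15% FBS and IL-2. Plates were set up as for the anti-HIV assay but without virus, with compound up to 100 μM in log dilutions, for 7 days. Viability read by XTT at 450/650 nm, in triplicate.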

[3] = Stability in aqueous carbonate/bicarbonate buffer at pH 9.19 assessed as compound decomposition by LC-MS analysis; type: physicochemical; how it was run: as §1
[4] = Stability in glycine/HCl buffer at pH 2.0 assessed as compound decomposition by LC-MS analysis; type: physicochemical; how it was run: as §1
Hepatitis B virus = assay: Antiviral activity against HBV infected in human HepG2 assessed as reduction in viral replication incubated for 6 days by real time Q-PCR analysis; type: functional, organism-based; conditions: HepG2, 144 h
How it was run: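 Cells seeded at 1x10⁴/well, held 24 h at 37°C in 5% CO₂. Six ten-fold serial compound dilutions in RPMI1640 with 10% FBS were added in triplicate; medium-only wells served as virus controls. Cultured 6 days; medium with compound renewed on day 3. Day-6 supernatant diluted in buffer containing 40 μg/ml sheared salmon sperm DNA, boiled 15 min, then qPCR; HBV DNA copies interpolated from standard curve.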

[5] = Stability in PBS buffer at pH 7.4 assessed as compound decomposition by LC-MS analysis; type: physicochemical; how it was run: as §1
HepG2 = assay: (§2) Cytotoxicity in uninfected human hepG2 assessed as reduction in cell viability by XTT assay; type: cell-based; conditions: hepg2
How it was run: (§3)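 Uninfected cells were plated and treated as in the anti-HBV plate: six ten-fold compound dilutions, 6 days at 37°C in 5% CO₂, medium renewed day 3. The monolayer was stained with XTT on day 6 and read at 450/650 nm, in triplicate.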

[6] = Therapeutic index, ratio of CC50 for uninfected human PBMC to EC50 for HIV1 infected in human PBMC; type: toxicity; conditions: PBMC (uninfected for CC50, HIV-1 infected for EC50)
[7] = tested on: Human immunodeficiency virus 1; assay: Antiviral activity against HIV1 infected in human PBMC assessed as reduction in viral replication incubated for 7 days by radioactive incorporation polymerization assay based reverse transcriptase activity detection method; type: functional, organism-based; conditions: Human immunodeficiency virus 1, PBMC, 168 h
How it was run: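 Fresh donor PBMCs (HIV/HBV negative) were isolated on Ficoll-Hypaque and stimulated 48-72 hr with PHA-P. They were then kept in RPMI 1640 with 15% FBS and IL-2, and used 72 hr after stimulation at 1×10^6 cells/ml. Compounds were tested up to 100 μM in five serial logarithmic dilutions. Infection used 50-150 TCID₅₀ per well (MOI ~0.002), in triplicate, with supernatant RT activity read at day 7.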

[8] = Aqueous solubility of compound; type: physicochemical; conditions: buffer
[9] = Stability in pH 2.0 buffer assessed as compound decomposition measured up to 350 mins at 37 degC by LC-MS analysis; type: physicochemical; conditions: pH 2, 350 min
[10] = Stability in pH 9.2 buffer assessed as compound decomposition measured up to 350 mins at 37 degC by LC-MS analysis; type: physicochemical; conditions: pH 9.2, 350 min
[11] = Stability in pH 11.56 buffer assessed as compound decomposition measured up to 350 mins at 37 degC by LC-MS analysis; type: physicochemical; conditions: pH 11.56, 350 min
[12] = Therapeutic index, ratio of CC50 for uninfected human HepG2 cells to EC50 for HBV infected in human HepG2 cells; type: toxicity, cell-based
[13] = as §2; type: cell-based; conditions: uninfected HepG2 cells; how it was run: as §3
[14] = Retention time in PBS buffer at pH 7.4 using compound 6 by LC-MS analysis; type: physicochemical

**Q.** Which results are given for `C[C@H](Cn1cnc2c(N)ncnc21)OCP(=O)(O)OCCS`?
**A.** degraded at 8 min [1]: 100%; CC50 ([2]; pbmc): > 100 µM; Stabilty [3]: Unstable; Stabilty [4]: Stable; EC50 (Hepatitis B virus): 41.9 µM; Stabilty [5]: Stable; CC50 (HepG2): > 100 µM

**Q.** What does the source list for `CCCCCCCCCCCCCCCCSSCCOP(=O)(O)CO[C@H](C)Cn1cnc2c(N)ncnc21`?
**A.** selectivity ratio [6]: 22000; EC50 [7]: 0.00065 µM; solubility [8]: Insoluble; EC50 (Hepatitis B virus): 0.02 µM; CC50 (HepG2): > 25 µM

**Q.** With `CCCCCCCCCCCCCCCCSSc1ccccc1COP(=O)(O)CO[C@H](C)Cn1cnc2c(N)ncnc21` as the molecule, how does the CC50 ([2]; pbmc) read?
**A.** Its CC50 is 17.2 µM.

**Q.** What about the EC50 (Hepatitis B virus) of the same molecule?
**A.** Its EC50 is 4.48 µM.

**Q.** What about the CC50 (HepG2) of the same molecule?
**A.** The CC50 was 17.5 µM.

**Q.** Which CC50 ([2]; pbmc) does the source give for `C[C@H](Cn1cnc2c(N)ncnc21)OCP(=O)(O)OCCCCS` here?
**A.** Its CC50 is > 100 µM.

**Q.** What about the Stabilty [9] of the same molecule?
**A.** The Stabilty was “Stable”.

**Q.** What about the Stabilty [10] of the same molecule?
**A.** Its Stabilty is “Stable”.

**Q.** And the EC50 (Hepatitis B virus)?
**A.** Its EC50 is > 100 µM.

**Q.** What about the Stabilty [11] of the same molecule?
**A.** The Stabilty was “Stable”.

**Q.** What about the CC50 (HepG2) of the same molecule?
**A.** Its CC50 is > 100 µM.

**Q.** Which results are given for `CCCCCCCCCCCCCCCCSSCCCCOP(=O)(O)CO[C@H](C)Cn1cnc2c(N)ncnc21`?
**A.** CC50 ([2]; pbmc): > 50 µM; selectivity ratio [6]: > 100000; EC50 [7]: < 0.0005 µM; solubility [8]: Insoluble; EC50 (Hepatitis B virus): 0.248 µM; CC50 (HepG2): > 50 µM

**Q.** What does the source list for `CCCCCCCCCCCCCCCCSSCc1ccccc1COP(=O)(O)CO[C@H](C)Cn1cnc2c(N)ncnc21`?
**A.** selectivity ratio [12]: 214; CC50 ([2]; pbmc): 15.9 µM; EC50 [7]: < 0.0005 µM; EC50 (Hepatitis B virus): 0.152 µM; CC50 (HepG2): 32.5 µM

**Q.** For `CCCCCCCCCCCCSSCCCCCCOP(=O)(O)CO[C@H](C)Cn1cnc2c(N)ncnc21`, which selectivity ratio [12] is on record?
**A.** Its selectivity ratio is > 47.

**Q.** What about the CC50 ([2]; uninfected PBMC) of the same molecule?
**A.** The CC50 was > 50 µM.

**Q.** What about the selectivity ratio [6] of the same molecule?
**A.** Its selectivity ratio is > 7000.

**Q.** What about the EC50 [7] of the same molecule?
**A.** The EC50 was 0.007 µM.

**Q.** What about the EC50 (Hepatitis B virus) of the same molecule?
**A.** The EC50 was 1.05 µM.

**Q.** And the CC50 [13]?
**A.** Its CC50 is > 50 µM.

**Q.** What does the source list for `C[C@H](Cn1cnc2c(N)ncnc21)OCP(=O)(O)O` [TENOFOVIR ANHYDROUS]?
**A.** CC50 ([2]; pbmc): > 100 µM; Retention_time [14]: 0.66 min; EC50 [7]: 0.32 µM

**Q.** Which selectivity ratio [12] does the source give for `CC(C)OC(=O)OCOP(=O)(CO[C@H](C)Cn1cnc2c(N)ncnc21)OCOC(=O)OC(C)C` [TENOFOVIR DISOPROXIL FUMARATE] here?
**A.** The selectivity ratio was 190.

**Q.** What about the selectivity ratio [6] of the same molecule?
**A.** Its selectivity ratio is 9500.

**Q.** What about the EC50 [7] of the same molecule?
**A.** Its EC50 is 0.0045 µM.

**Q.** And the EC50 (Hepatitis B virus)?
**A.** The EC50 was 0.34 µM.

**Q.** And the CC50 (HepG2)?
**A.** The CC50 was 64.5 µM.
